Source: PubChem (several laboratories)
The entries come from a sample that favours hits as a whole.
XBP1 UPR activ = adaptive UPR (XBP1) activation. CHO-XBP1 luciferase reporter, IRE1-XBP1 UPR activation, luminescence; percent of tunicamycin response, DMSO as zero. activation, % at 20 µM. 0.33% of 330,000 active. AID 463104;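 active means versus positive control, 20 µM dose yields 30% or more activation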
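Assay system: IRE1-XBP1 luciferase reporter CHO line. Input: 1000 cells/well. Buffer or medium: F12 with 10% serum. Doses: 20 µM, 1% DMSO. Times: overnight seeding at 37 °C, 6 h compound treatment at 37 °C. Technique: Steady-Glo luciferase glow luminescence, 10 min after reagent addition.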
CHOP inh = CHOP inhibition in unfolded protein response; CHO-K1 CHOP-promoter luciferase, tunicamycin-induced, 15-18 h; inhibition, % at 10 µM; 3.8% of 220,000 active;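 active means compounds that reduced the stress-induced luciferase reporter signal by more than about 70% of percent inhibition, limit read from the data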
T cruzi inh = T. cruzi replication inhibition. T. cruzi beta-gal in NIH3T3, luminescence, 90 h. AID 1885. inhibition, % (concentration not given with the values). 1.4% of 300,000 active;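 active means mean inhibition across valid replicates above about 55%, limit read from the data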;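 further: signal also drops with host cell toxicity which is not excluded here; higher percent means less beta-gal luminescence so fewer parasites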
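Read-out: Parasite load inhibition, % | Test system: Mouse NIH/3T3 fibroblasts infected with β-gal-expressing T. cruzi Tulahuen C4 | Amount: 5,000 cells/well | Medium: DMEM, 2% fetal bovine serum | Signal: GalScreen β-gal luminescence, detergent lysis, 60 min | Timing: 3 h attach, ≥90 h co-culture | Also added: Tulahuen C4 trypomastigotes, 5000/well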
UPR CHOP act = apoptotic UPR (CHOP) activation; CHO-CHOP luciferase reporter, luminescence; percent of tunicamycin response over DMSO baseline; activation, % at 10 µM; 0.34% of 330,000 active;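 active means at 10 µM dose, activation of 40% or more, normalized to positive control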
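System: CHO CHOP reporter cells. Amount: 500 cells per well. Buffer or medium: F12 medium, 10% FBS. Compound dosing: one dose, 10 µM in 0.5% DMSO. Incubation: 6 h compound exposure at 37 °C after overnight seeding. Technique: Steady-Glo luciferase luminescence. Benchmarks: tunicamycin and DMSO controls.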
Lmaj promast = Leishmania major promastigote growth inhibition; Leishmania major promastigotes, resazurin fluorescence viability; inhibition, % at 10 µM; 9% of 200,000 active; in the data active means inhibition above about 50%;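 further: promastigotes grown with compound for 44 hours at 28 °C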
Dynein cargo inh = blocks dynein driven cargo transport along microtubules | AID 1381 | z-score, hits read low | 3617.4 mouse cells, GR-EGFP nuclear translocation imaging; test concentration mostly 20 µM; stimulated with dexamethasone, 1 µM; stronger effect = lower value | 0.47% of 220,000 active;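 active means plate z-score of nuclear minus cytoplasmic receptor signal below a set negative limit, without overly bright fluorescence or cell loss, cut at about -3.5 in these data, passing the limit was not always enough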;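 further: z-score of nuclear minus cytoplasmic ring GR-EGFP intensity difference per well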
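Buffer or medium: tetracycline-free induction medium containing charcoal-stripped FBS / Reagent: dexamethasone agonist, 1.0 µM final, for 30 min / Technique: automated 10x imaging of fixed Hoechst-stained cells / Times: induction 48 h, compound 1 h, agonist 30 min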
A number is an active result.

Screening COCCn1c(SCc2ccc(C(=O)OC)o2)nc2ccccc2c1=O returned XBP1 UPR activ inactive, CHOP inh inactive, UPR CHOP act inactive, Lmaj promast inactive and Dynein cargo inh inactive.
COc1ccc(N/C=C2\CCc3ccccc3C2=O)cc1 was read as XBP1 UPR activ inactive, CHOP inh 82.5, T cruzi inh inactive, UPR CHOP act inactive, Lmaj promast inactive and Dynein cargo inh inactive.
For O/N=C/c1ccc(OCc2ccccc2)c(Br)c1 the results were CHOP inh inactive, T cruzi inh inactive, Lmaj promast 57 and Dynein cargo inh inactive.
`CCOC(=O)c1sc(N)c(C(=O)OCC)c1COC(=O)C1CC(=O)N(Cc2ccco2)C1` (configuration not stated) gave XBP1 UPR activ inactive, CHOP inh inactive, T cruzi inh inactive, UPR CHOP act inactive, Lmaj promast inactive and Dynein cargo inh inactive.
`O=C(NNc1cc(Br)c(O)c(Br)c1)c1ccccc1` gave XBP1 UPR activ inactive, CHOP inh inactive, T cruzi inh inactive, UPR CHOP act inactive, Lmaj promast 88 and Dynein cargo inh inactive.
For CCOC(=O)c1ccc(-n2ccnc2)c(NC(=O)c2ccc(C(C)(C)C)cc2)c1 the results were XBP1 UPR activ inactive, CHOP inh inactive, T cruzi inh inconclusive, UPR CHOP act inactive, Lmaj promast inactive and Dynein cargo inh inactive.
Screening CCOC(=O)c1sc2nc(C(C)C)c3c(c2c1N)CC(C)(C)OC3 returned XBP1 UPR activ inactive, CHOP inh 70.2, T cruzi inh inactive, UPR CHOP act inactive, Lmaj promast inactive and Dynein cargo inh inactive.
`Cc1cc(C(=O)CCC(=O)NCc2ccccc2F)c(C)s1` gave XBP1 UPR activ inactive, T cruzi inh inactive and UPR CHOP act inactive.
Screening Cc1sc2ncnc(N3CCN(CCOc4ccc(Cl)cc4)CC3)c2c1C returned XBP1 UPR activ inactive, CHOP inh 92, T cruzi inh 59, UPR CHOP act inactive, Lmaj promast inactive and Dynein cargo inh inactive.
For COC(=O)C1=C(C)NC2=C(C(=O)CC(C)(C)C2)C1c1cn(Cc2ccc(Br)cc2)nc1-c1ccccc1 (configuration not stated) the results were XBP1 UPR activ inactive, CHOP inh inactive, T cruzi inh inactive, UPR CHOP act inactive, Lmaj promast 99 and Dynein cargo inh inactive.
c1ccc2c(c1)COC(CNC1CCCCC1)OC2 was read as XBP1 UPR activ inactive, CHOP inh inactive, T cruzi inh inactive, UPR CHOP act inactive, Lmaj promast inactive and Dynein cargo inh inactive.
`CC1(C)CC(=O)C2=C(C1)OC(/N=C/N1CCCC1)=C(C#N)C2c1ccccc1` (configuration not stated) gave XBP1 UPR activ inactive, CHOP inh inactive, T cruzi inh inactive, UPR CHOP act inactive and Dynein cargo inh inactive.
For COc1cc(-c2nc(-c3ccc4c(c3)-c3ccccc3S4(=O)=O)c(-c3ccccc3)[nH]2)cc(OC)c1O the results were XBP1 UPR activ inactive, CHOP inh 92, T cruzi inh inactive, UPR CHOP act inactive, Lmaj promast 91 and Dynein cargo inh inactive.
For Cc1ccc(S(=O)(=O)N2CCN(C(=O)CN3C(=O)c4ccccc4C3=O)CC2)c(C)c1 the results were XBP1 UPR activ inactive and UPR CHOP act inactive.
COc1ccc(C(=S)N2CCCCCC2)cc1 was read as XBP1 UPR activ inactive, CHOP inh inactive, T cruzi inh inactive, UPR CHOP act inactive, Lmaj promast inactive and Dynein cargo inh inactive.
CSc1ccc(CN2CCC(n3nccc3NC(=O)C3CCOC3)CC2)cc1 (configuration not stated) was read as XBP1 UPR activ inactive, T cruzi inh inactive and UPR CHOP act inactive.
CN(Cc1ccc(F)cc1)C(=O)c1cccc(OC2CCN(C3CCCC3)CC2)c1 was read as XBP1 UPR activ inactive, CHOP inh inactive, T cruzi inh inactive, UPR CHOP act inactive, Lmaj promast 93 and Dynein cargo inh inactive.
Screening CCc1ccc(NC(=S)NC2CCN(Cc3ccccc3)CC2)cc1 returned XBP1 UPR activ inactive, CHOP inh inactive, T cruzi inh inactive, UPR CHOP act inactive, Lmaj promast 96 and Dynein cargo inh inactive.
For CCOC(=O)c1ccc(-n2ccnc2)c(NC(=O)c2cccc(Br)c2)c1 the results were XBP1 UPR activ inactive, CHOP inh inactive, T cruzi inh 63, UPR CHOP act inactive, Lmaj promast inactive and Dynein cargo inh inactive.
Screening CCn1c(=O)c(C(=O)CN(C)Cc2cccc(OC)c2OC)c(N)n(Cc2ccccc2)c1=O returned XBP1 UPR activ inactive, CHOP inh inactive, T cruzi inh inactive, UPR CHOP act inactive, Lmaj promast inactive and Dynein cargo inh inactive.
For Cc1ccc(C)c(OCCn2cc(/C=C(\C#N)C(=O)NCc3ccco3)c3ccccc32)c1 the results were XBP1 UPR activ inactive, CHOP inh inactive, T cruzi inh inactive, UPR CHOP act inactive, Lmaj promast 65 and Dynein cargo inh inactive.
For CCOC(=O)CSc1nc2c(sc(=S)n2-c2ccccc2OC)c(=O)n1-c1ccccc1OC the results were XBP1 UPR activ inactive, T cruzi inh inactive and UPR CHOP act inactive.
Screening Cc1ccn2cc(-c3ccc(NC(=O)c4ccco4)cc3)nc2c1 returned XBP1 UPR activ inactive, CHOP inh inactive, T cruzi inh inactive, UPR CHOP act inactive, Lmaj promast 68 and Dynein cargo inh inactive.
`Cc1cccc(NC(=O)CSCC(=O)N(CCC(C)C)c2c(N)n(Cc3ccccc3)c(=O)[nH]c2=O)c1` gave XBP1 UPR activ inactive, T cruzi inh inactive and UPR CHOP act inactive.
`CCN(c1ccccc1)S(=O)(=O)c1ccc(Cl)c(NC(=O)CN(C)C2CCN(C)CC2)c1` gave XBP1 UPR activ inactive, CHOP inh inactive, T cruzi inh 56.4, UPR CHOP act inactive and Dynein cargo inh inactive.
`Cc1cccc2c1NC(=O)C2(c1ccc(O)cc1)c1ccc(O)cc1` gave XBP1 UPR activ inactive, CHOP inh inactive, T cruzi inh inactive, UPR CHOP act inactive, Lmaj promast inactive and Dynein cargo inh inactive.
Screening Cc1ccc(-c2nnc(N3CC(C)OC(C)C3)c3ccccc23)cc1 (configuration not stated) returned XBP1 UPR activ inactive, CHOP inh inactive, T cruzi inh inactive, UPR CHOP act inactive, Lmaj promast inactive and Dynein cargo inh inactive.
`CC(C)C[C@H](NC(=O)c1nc[nH]c1C(=O)NCC(=O)OC(C)(C)C)C(=O)OC(C)(C)C` gave XBP1 UPR activ inactive, CHOP inh 83.8, T cruzi inh inactive, UPR CHOP act inactive and Dynein cargo inh inactive.
For Cc1ccc(-c2nnn(CC(=O)N(CCCO)C(C(=O)NC3CCCC3)c3ccc(F)cc3)n2)o1 (configuration not stated) the results were XBP1 UPR activ inactive, T cruzi inh inactive and UPR CHOP act inactive.
Screening COc1ccccc1-n1c(-c2ccc(NS(C)(=O)=O)cc2)n[nH]c1=S returned XBP1 UPR activ inactive, CHOP inh 93, T cruzi inh inactive, UPR CHOP act inactive, Lmaj promast inactive and Dynein cargo inh inactive.
Screening COC(=O)c1cc(=O)n(CCc2ccccc2)c(=Nc2ccc(F)cc2)s1 returned XBP1 UPR activ inactive, CHOP inh inactive, T cruzi inh inactive, UPR CHOP act inactive, Lmaj promast 90 and Dynein cargo inh inactive.
